The results in this text go back to ChEMBL document CHEMBL3856188, “Usnic Acid Derivatives with Cytotoxic and Antifungal Activities from the Lichen Usnea longissima” (J Nat Prod, 2016).

The structures appear in SMILES notation. ≈ marks a conversion by molar mass, not a printed value.

Test system in one test: not listed separately
The test can be described thus: Cytotoxicity against human HepG2 cells assessed as cell growth inhibition after 48 hrs by MTT assay. Particulars: HepG2, 48 h. The format is functional, cell-based. The essentials:
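HepG2 cells seeded at 3 × 10^3 cells/well in DMEM with 10% FBS and grown 24 h, then exposed to compound for 48 h. MTT (5 mg/mL in PBS) added for 3 h, supernatant removed, formazan dissolved in DMSO with 10 min shaking, and OD read at 490 nm. Methotrexate served as positive control. Values given as IC50.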
Take `CCO[C@@]12CC(=O)/C(=C(/C)N)C(=O)[C@]1(C)c1c(O)c(C)c(O)c(C(C)=O)c1O2`: the IC50 amounted to 50.2 µM.

On to `CCO[C@@]12CC(O)=C(C(C)=O)C(=O)[C@]1(C)c1c(O)c(C(C)=O)c(O)c(C)c1O2`, for which the IC50 turned out to be 53.3 µM.

For the compound `CN(Cc1cnc2nc(N)nc(N)c2n1)c1ccc(C(=O)N[C@@H](CCC(=O)O)C(=O)O)cc1` [METHOTREXATE], the IC50 amounted to 15.8 µM.

A further test relates to Trichophyton rubrum. The test can be described thus: Antimicrobial activity against Trichophyton rubrum after 4 days by microdilution method. Type of test: functional. Particulars: 96 h.
`CCO[C@@]12CC(=O)/C(=C(/C)N)C(=O)[C@]1(C)c1c(O)c(C(C)=O)c(O)c(C)c1O2` came in with an MIC50 above 200 µM.

As for `CCO[C@@]12CC(=O)/C(=C(/C)N)C(=O)[C@]1(C)c1c(O)c(C)c(O)c(C(C)=O)c1O2`, the MIC50 is above 200 µM.

In turn, `CCOC(=O)CCCN/C(C)=C1\C(=O)C[C@@]2(OCC)Oc3c(C(C)=O)c(O)c(C)c(O)c3[C@@]2(C)C1=O` gave an MIC50 above 200 µM.

The compound `CCOC(=O)CCCN/C(C)=C1\C(=O)C=C2Oc3c(C(C)=O)c(O)c(C)c(O)c3[C@@]2(C)C1=O` returned an MIC50 above 200 µM.

In turn, `COC(=O)CCCN/C(C)=C1\C(=O)C=C2Oc3c(C(C)=O)c(O)c(C)c(O)c3[C@@]2(C)C1=O` had an MIC50 above 200 µM.

`CCO[C@@]12CC(O)=C(C(C)=O)C(=O)[C@]1(C)c1c(O)c(C(C)=O)c(O)c(C)c1O2` showed an MIC50 of 41 µM (≈ 16 µg/mL).

`CC(=O)C1=C(O)C=C2Oc3c(C(C)=O)c(O)c(C)c(O)c3[C@@]2(C)C1=O` [(+)-USNIC ACID] came in with an MIC50 above 200 µM.

For the compound `CCO[C@@]12CC(O)=C(C(C)=O)C(=O)[C@]1(C)c1c(O)c(C)c(O)c(C(C)=O)c1O2`, the MIC50 was determined as 41 µM (≈ 16 µg/mL).
